{"source": "ChEMBL document CHEMBL4616673", "about": "(J Med Chem, 2020)", "key": {"[1]": {"assay": "Acute toxicity in BALB/c mouse assessed as effect on blood GLU level at 800 mg/kg, po measured on day 14", "type": "organism-based", "conditions": "in vivo", "method_in_brief": "(§1)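 BALB/c mice, female and male, 6-8 weeks old, given oral doses within 24 h, up to 400 mg/kg (free compound) or 800 mg/kg (nanocrystal formulation). Watched for body weight loss, diarrhea, anorexia, skin ulcer and toxic death. Serum biochemistry panel was run at the end of treatment.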"}, "[2]": {"assay": "Acute toxicity in BALB/c mouse assessed as effect on blood BILT level at 400 mg/kg, po measured on day 14", "type": "organism-based", "conditions": "in vivo", "method_in_brief": "as §1"}, "[3]": {"assay": "Stability of the compound in pH 9 buffer assessed as decrease in compound concentration at 0.01 mg/ml measured up to 24 hrs by LC-MS analysis", "type": "physicochemical", "conditions": "read-out: Drug degradation", "method_in_brief": "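Compound at 0.01 mg/mL final in buffer containing 10% acetonitrile at pH 1.0, 4.5, 6.6, 7.4 or 9.0. Held at 37 °C, sampled at 0, 2, 4, 6, 8, 10, 12 and 24 h. Remaining compound by LC-MS.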"}, "[4]": {"assay": "Acute toxicity in BALB/c mouse assessed as effect on blood GLU level at 400 mg/kg, po measured on day 14", "type": "organism-based", "conditions": "in vivo", "method_in_brief": "as §1"}, "[5]": {"assay": "Acute toxicity in BALB/c mouse assessed as effect on blood ALP level at 400 mg/kg, po measured on day 14", "type": "organism-based", "conditions": "in vivo", "method_in_brief": "as §1"}, "A-375": {"tested_on": "A-375", "assay": "Antiproliferative activity against human A375 cells assessed as reduction in cell viability measured after 48 hrs by MTT assay", "type": "functional, cell-based", "conditions": "Homo sapiens, A-375, 48 h"}, "Raji [6]": {"tested_on": "Raji", "assay": "Induction of apoptosis in human Raji cells assessed as live cells at 0.125 uM measured after 48 hrs by Annexin V-FITC staining based flow cytometry (reference value: 98.09 %)", "type": "functional"}, "[7]": {"assay": "Acute toxicity in BALB/c mouse assessed as effect on blood AST level at 800 mg/kg, po measured on day 14", "type": "organism-based", "conditions": "in vivo", "method_in_brief": "as §1"}, "[8]": {"assay": "Oral bioavailability in Sprague-Dawley rat at 25 mg/kg administered via gavage by LC-MS analysis", "type": "ADME, organism-based", "conditions": "in vivo", "method_in_brief": "(§2)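 Male Sprague-Dawley rats, fasted overnight, jugular vein catheter for serial blood sampling. Single dose of 25 mg/kg by oral gavage or 5 mg/kg by tail-vein injection. Blood drawn at set times and spun at once for plasma, plasma drug by LC-MS. Parameters given as mean, n = 6.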"}, "Raji [9]": {"tested_on": "Raji", "assay": "Induction of ROS generation in human Raji cells assessed as increase in ROS level measured after 24 hrs by DHE dye based fluorescence microplate reader assay", "type": "functional, cell-based", "method_in_brief": "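Raji cells treated 24 h, harvested, stained with 10 μM DHE in pre-warmed PBS for 15 min in the dark. Fluorescence read on a plate reader at ex 510/em 600 nm. Mean ± SD.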"}, "[10]": {"assay": "Acute toxicity in BALB/c mouse assessed as effect on blood HDL level at 800 mg/kg, po measured on day 14", "type": "organism-based", "conditions": "in vivo", "method_in_brief": "as §1"}, "Raji [11]": {"tested_on": "Raji", "assay": "Induction of apoptosis in human Raji cells assessed as necrotic cells at 0.125 uM measured after 48 hrs by Annexin V-FITC staining based flow cytometry (reference value: 0.21 %)", "type": "functional"}, "[12]": {"assay": "Acute toxicity in BALB/c mouse assessed as effect on blood UA level at 800 mg/kg, po measured on day 14", "type": "organism-based", "conditions": "in vivo", "method_in_brief": "as §1"}, "[13]": {"assay": "Tmax in Sprague-Dawley rat at 25 mg/kg, po administered via gavage by LC-MS analysis", "type": "ADME, organism-based", "conditions": "in vivo", "method_in_brief": "as §2"}, "Raji [14]": {"tested_on": "Raji", "assay": "Induction of apoptosis in human Raji cells assessed as early apoptotic cells at 0.125 uM measured after 48 hrs by Annexin V-FITC staining based flow cytometry (reference value: 1 %)", "type": "functional"}, "Raji [15]": {"tested_on": "Raji", "assay": "Antitumor activity against human Raji cells xenografted in NOD-SCID nude mouse assessed as tumor growth inhibition at 30 mg/kg/day, po administered 6 days a week for 3 weeks relative to control", "type": "functional", "conditions": "read-out: TGI", "method_in_brief": "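Nude mice given 1 × 10^7 Raji cells s.c. in serum-free medium plus basement membrane matrix. Randomized at 100–200 mm3 tumour volume (n = 6 per group). Oral dosing 6 days/week for 3 weeks. Vehicles: 30 mg/kg/d in 5% NMP/95% PEG400, 10 mg/kg/d in 30% PEG300/70% saline. Volume = ab²/2 every 3 days. TGI from treated vs control volume change, initial to final day.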"}, "NAMALVA": {"tested_on": "NAMALVA", "assay": "Antiproliferative activity against human NAMALWA cells assessed as reduction in cell viability measured after 48 hrs by MTT assay", "type": "functional, cell-based", "conditions": "Homo sapiens, NAMALVA, 48 h"}, "Raji [16]": {"tested_on": "Raji", "assay": "Induction of apoptosis in human Raji cells assessed as necrotic cells at 0.031 uM measured after 48 hrs by Annexin V-FITC staining based flow cytometry (reference value: 0.21 %)", "type": "functional"}, "[17]": {"assay": "Acute toxicity in BALB/c mouse assessed as effect on spleen at 800 mg/kg, po measured on day 14 by H and E staining based light microscopic analysis", "type": "organism-based", "conditions": "in vivo", "method_in_brief": "(§3)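 Female and male BALB/c mice, 6-8 weeks old, dosed orally within 24 h at up to 400 mg/kg (free compound) or 800 mg/kg (nanocrystal). At the end of treatment, heart, liver, spleen, lung and kidney were sectioned, stained with H&E and imaged by light microscopy.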"}, "[18]": {"assay": "Acute toxicity in BALB/c mouse assessed as effect on blood BILT level at 800 mg/kg, po measured on day 14", "type": "organism-based", "conditions": "in vivo", "method_in_brief": "as §1"}, "[19]": {"assay": "Acute toxicity in BALB/c mouse assessed as effect on heart at 400 mg/kg, po measured on day 14 by H and E staining based light microscopic analysis", "type": "organism-based", "conditions": "in vivo", "method_in_brief": "as §3"}, "[20]": {"assay": "Half life in rat liver microsomes at 1 uM in presence of NADPH by LC-MS analysis", "type": "ADME, Microsome", "method_in_brief": "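Compound at 1 μM with 0.5 mg/mL human, rat or mouse liver microsomes and 1 mM NADPH. Stopped with acetonitrile at 0, 5, 15, 30, 45, 60 and 90 min, centrifuged. Supernatant analysed by LC-MS/MS.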"}, "[21]": {"assay": "Acute toxicity in BALB/c mouse assessed as effect on blood UA level at 400 mg/kg, po measured on day 14", "type": "organism-based", "conditions": "in vivo", "method_in_brief": "as §1"}, "[22]": {"assay": "Acute toxicity in BALB/c mouse assessed as effect on blood CK level at 800 mg/kg, po measured on day 14", "type": "organism-based", "conditions": "in vivo", "method_in_brief": "as §1"}, "Raji [23]": {"tested_on": "Raji", "assay": "Antitumor activity against human Raji cells xenografted in NOD-SCID nude mouse assessed as tumor growth inhibition at 40 mg/kg/day, po administered 6 days a week for 3 weeks relative to control", "type": "functional", "conditions": "read-out: TGI"}, "[24]": {"assay": "Acute toxicity in BALB/c mouse assessed as effect on blood LDH level at 800 mg/kg, po measured on day 14", "type": "organism-based", "conditions": "in vivo", "method_in_brief": "as §1"}, "Raji [25]": {"tested_on": "Raji", "assay": "Antiproliferative activity against human Raji cells assessed as inhibition of cell proliferation at 0.02 to 0.156 uM measured after 48 hrs in presence of uridine by MTT assay", "type": "functional, cell-based", "method_in_brief": "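Raji cells treated with or without 500 μM uridine, viability by MTT. Cells seeded at 2-10 × 10^3 per well, treated 24 h later for 48 h. MTT (5 mg/mL) for 2-4 h, product dissolved overnight in 20% acidified SDS, absorbance at 570 nm. Mean ± SD.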"}, "Raji [26]": {"tested_on": "Raji", "assay": "Induction of apoptosis in human Raji cells assessed as live cells at 0.031 uM measured after 48 hrs by Annexin V-FITC staining based flow cytometry (reference value: 98.09 %)", "type": "functional"}}, "note": "Where “and” joins values, the source holds several entries; their conditions need not be identical. Equal entries are not always repeated. Calls of active or inactive are those of the source. No cut-off for these calls is given here.", "data": [{"smiles": "O=C1c2ccccc2C(=O)c2c1nnn2-c1cc(F)c(-c2ccccc2F)c(F)c1", "values": [{"measurement": "Activity", "setting": "[1]", "result": "Non-Toxic"}, {"measurement": "Activity", "setting": "[2]", "result": "Non-Toxic"}, {"measurement": "degraded at 24 h, 0.01 mg/ml", "setting": "[3]", "result": 15, "unit": "%"}, {"measurement": "Activity", "setting": "[4]", "result": "Non-Toxic"}, {"measurement": "Activity", "setting": "[5]", "result": "Non-Toxic"}, {"measurement": "IC50", "setting": "A-375", "result": 20, "unit": "nM"}, {"measurement": "Activity", "setting": "Raji [6]", "result": 89.46, "unit": "%"}, {"measurement": "Activity", "setting": "[7]", "result": "Non-Toxic"}, {"measurement": "F", "setting": "[8]", "result": "9.66% and 25.16%"}, {"measurement": "Activity", "setting": "Raji [9]", "result": "Dose-dependent effect"}, {"measurement": "Activity", "setting": "[10]", "result": "Non-Toxic"}, {"measurement": "Activity", "setting": "Raji [11]", "result": 0.39, "unit": "%"}, {"measurement": "Activity", "setting": "[12]", "result": "Non-Toxic"}, {"measurement": "Tmax", "setting": "[13]", "result": "10 h and 27 h"}, {"measurement": "Activity", "setting": "Raji [14]", "result": 4.1, "unit": "%"}, {"measurement": "inhibition in vivo at 30 mg/kg/day", "setting": "Raji [15]", "result": 42, "unit": "%"}, {"measurement": "IC50", "setting": "NAMALVA", "result": 990, "unit": "nM"}, {"measurement": "Activity", "setting": "Raji [16]", "result": 0.37, "unit": "%"}, {"measurement": "Activity", "setting": "[17]", "result": "Non-Toxic"}, {"measurement": "Activity", "setting": "[18]", "result": "Non-Toxic"}, {"measurement": "Activity", "setting": "[19]", "result": "Non-Toxic"}, {"measurement": "t1/2", "setting": "[20]", "result": "0.33 h and 0.9 h"}, {"measurement": "Activity", "setting": "[21]", "result": "Non-Toxic"}, {"measurement": "Activity", "setting": "[22]", "result": "Non-Toxic"}, {"measurement": "inhibition in vivo at 40 mg/kg/day", "setting": "Raji [23]", "result": 52, "unit": "%"}, {"measurement": "Activity", "setting": "[24]", "result": "Non-Toxic"}, {"measurement": "inhibition", "setting": "Raji [25]", "result": "inactive"}, {"measurement": "Activity", "setting": "Raji [26]", "result": 93.14, "unit": "%"}]}]}
